In the library only some 2% were active in any assay of this set; here they are far more common.
Scp1 inh: Scp-1 phosphatase inhibitors, primary screen, biochemical, colorimetric, uHTS; Carboxy-terminal domain RNA polymerase II polypeptide A small phosphatase 1 (Homo …; inhibition, % at 20 µM; Recombinant Scp1, phosphopeptide, malachite green phosphate absorbance; hit rate 0.88% among 340,000;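 active = inhibition above about 50% at 20 µM, limit read from the data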;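 note: plate controls were DMSO wells with enzyme for no effect and wells lacking enzyme for full effect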
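Assay system: SCP-1 catalytic fragment, aa 76-261 | Buffer or medium: Tris acetate buffer pH 5.5 with MgCl2 and Tween-20 | Compound: One concentration, 20 µM, with 1.0% DMSO | Also added: Phospho 17-mer peptide substrate | Signal: Absorbance at 630 nm | Incubation: 45 min enzyme reaction at room temperature | Measure: % inhibition of SCP-1 phosphate liberation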
STEP inh: STEP phosphatase inhibitors, primary screen, biochemical, fluorescence intensity, uHTS; inhibition, % at 20 µM; hit rate 0.25% among 360,000; Tyrosine-protein phosphatase non-receptor type 5 (Homo sapiens), P54829; recombinant STEP, OMFP fluorogenic substrate;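 active = inhibition at 20 µM, scaled per plate between control wells, above about 37%, limit read from the data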;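 note: 0% = DMSO with enzyme and substrate and 100% = substrate only without enzyme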
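Material: STEP (striatal-enriched tyrosine phosphatase) enzyme, cell-free; Compound dosing: 20 µM single dose in 1% DMSO; Technique: fluorescence read at 480 nm ex / 540 nm em; Times: reaction 20 min, ambient temperature; Medium: 50 mM Bis-Tris pH 6.0 with 2.5 mM DTT and 0.005% Tween 20; Also added: OMFP at 25 µM.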
DNMT1 block: human DNMT1 methyltransferase inhibitors, primary screen, biochemical, molecular beacon, fluorescence, HinP1I cleavage, uHTS. hit rate 0.83% among 360,000. inhibition (reported as % activation of signal), % at 10 µM. DNA (cytosine-5)-methyltransferase 1 (Homo sapiens), P26358; in the data active = inhibition above about 50%
Rpn11 inh: Rpn11 (PSMD14) deubiquitinase inhibitors, primary screen, biochemical, fluorescence polarization, uHTS; human 26S proteasome, Ub4-pepOG fluorescence polarization; 20S core pre-blocked with epoxomicin; hit rate 0.59% among 360,000; 26S proteasome non-ATPase regulatory subunit 14 (Homo sapiens), O00487; inhibition, % at 20 µM;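 active = inhibition at 20 µM, scaled to each plate's controls, above about 33%, limit read from the data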
Target sequence (O00487 whole entry, looked up): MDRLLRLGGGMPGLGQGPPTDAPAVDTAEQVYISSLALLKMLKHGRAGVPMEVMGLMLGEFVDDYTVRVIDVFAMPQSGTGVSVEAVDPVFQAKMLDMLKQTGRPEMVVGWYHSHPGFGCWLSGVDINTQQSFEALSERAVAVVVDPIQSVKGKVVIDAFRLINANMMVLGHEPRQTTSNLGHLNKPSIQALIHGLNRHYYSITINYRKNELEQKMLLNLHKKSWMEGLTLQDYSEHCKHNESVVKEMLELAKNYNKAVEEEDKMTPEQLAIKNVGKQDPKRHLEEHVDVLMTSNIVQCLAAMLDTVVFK
LMPTP inh: LMPTP phosphatase inhibitors, primary screen, biochemical, fluorescence intensity, uHTS. Low molecular weight phosphotyrosine protein phosphatase (Homo sapiens), P24666. recombinant LMPTP-A, OMFP fluorogenic substrate. inhibition, % at 20 µM. hit rate 0.22% among 360,000. AID 651560, 2012;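 active = compounds that cut the enzyme signal by at least half of the control window in the single-dose screen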;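 note: plate controls were DMSO wells with enzyme plus substrate for no effect and substrate without enzyme for full effect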
Target sequence (P24666 whole entry, looked up): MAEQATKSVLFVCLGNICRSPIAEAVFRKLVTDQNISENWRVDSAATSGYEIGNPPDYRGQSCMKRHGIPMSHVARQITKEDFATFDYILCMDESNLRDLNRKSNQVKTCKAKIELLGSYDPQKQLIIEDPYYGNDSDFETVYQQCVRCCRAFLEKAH
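Test system: LMPTP-A phosphatase enzyme; input: 0.625 nM LMPTP-A final; reagent: OMFP substrate, 400 µM final; compound dosing: 20 µM single dose, 3% DMSO; incubation: 50 min dark incubation at room temperature; measured by: endpoint fluorescence intensity from OMFP dephosphorylation; measure: % inhibition relative to no-enzyme and uninhibited control wells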
The depositor's hits bear a star; . = not tested or not shown.

SMILES	Scp1 inh	STEP inh	DNMT1 block	Rpn11 inh	LMPTP inh
CCOC(=O)c1c(N)n(C2CC(C)(C)NC(C)(C)C2)c2nc3ccccc3nc12	-5	0	29	12	3
O=C(COC(=O)c1ccc(S(=O)(=O)NCc2ccco2)cc1)NCc1ccccc1	25	5	19	-8	3
COC(=O)C(C)N1C(=O)S/C(=C\c2ccc(-c3ccc(C(=O)O)cc3C)o2)C1=O (stereo unspecified)	64*	8	19	15	2
Cc1ccc(O)c(/C=N/NC(=O)c2[nH]ncc2Br)c1	-4	2	3	-6	-2
C[N+]12CCCCC1C(COC(=O)c1ccc3c(c1)OCO3)CCC2 (stereo unspecified)	106*	2	2	2	-1
CCCOc1ccc(CC(=O)NCCc2ccccc2)cc1OC	4	2	1	2	0
N#Cc1c(NC(=O)/C=C/c2ccco2)sc2c1CCCC2	6	1	7	26	1
NS(=O)(=O)c1ccc(CCNC(=O)c2cc3ccccc3s2)cc1	58*	6	2	4	1
O=C(c1ccco1)N1CC2(CC(c3ccc(Cl)cc3)=NO2)CN1Cc1ccc(Br)cc1 (stereo unspecified)	.	3	-6	3	5
Cc1nc2ccc(C(=O)N/N=C/c3cc([N+](=O)[O-])ccc3O)cc2[nH]1	38	49*	2	-2	17
O=C1Nc2ccc(Br)cc2/C1=N\N=C\C1=C(N2CCOCC2)C(=C/c2ccccc2)/CC1	64*	8	-20	14	3
O=C(O)c1cc(N/N=C/c2cccc3ccccc23)ccc1Cl	-3	0	2	1	-1
O=C(Nc1cccc(-c2nc3ncccc3o2)c1)c1sc2ccccc2c1Cl	2	10	42	18	50*
CCOc1ccc(/C=C2\CCC(C3CCCC3)C2=O)cc1OC (stereo unspecified)	-1	2	-1	1	-1
O=C(Cc1cccc(NC(=O)C2CCCN(C(=O)c3ccccc3)C2)c1)Nc1ccc(C(=O)N2CCOCC2)cc1 (stereo unspecified)	0	0	0	2	0
COc1ccccc1Cc1c(-c2ccco2)nc2c(C)cc(Br)cn12	.	2	62*	17	1
O=C(N/N=C/c1ccc(-c2ccc(Cl)c(C(=O)O)c2)o1)c1cc2c(ccc3ccccc32)o1	89*	28	32	26	8
O=C(Nc1nccs1)c1ccc(CSc2ccccc2)o1	4	0	0	4	49*
COc1ccccc1/C=C/C(=O)OCc1nc2ccccc2c(=O)[nH]1	-9	-2	0	-3	0
Cc1c(/C=N/Nc2ccc([N+](=O)[O-])cn2)c2ccccc2n1Cc1ccccc1	-11	4	51*	29	8
COc1ccc(N2CCN(Cc3cc(=O)oc4cc5c(cc34)CCCC5)CC2)cc1	-5	-1	56*	5	1
Cc1cccc(NCc2ccc(N(C)C)cc2)n1	-5	-2	60*	3	0
Cc1ccc2c(c1C)NC(C(=O)O)C1CC=CC21 (stereo unspecified)	80*	20	103*	34	63*
CC(=O)Nc1sc2c(c1-c1nc3ccccc3s1)CN(C(C)C)CC2	-4	-4	78*	.	0
O=[N+]([O-])c1cc(/C=N/Nc2nc3ccccc3[nH]2)c(O)cc1O	56*	.	.	.	.
SMILES	Scp1 inh	STEP inh	DNMT1 block	Rpn11 inh	LMPTP inh
O=C(NNC(=O)c1cc2cc(Br)ccc2oc1=O)c1ccc(O)cc1O	60*	49*	4	0	54*
O=C(O)c1cccc(Cn2c(Cl)c(/C=N/NC(=O)c3cc4ccccc4cc3O)sc2=O)c1	34	4	23	4	55*
Cc1ccc(S(=O)(=O)N2CCN(C(=O)C(O)c3ccccc3)CC2)cc1 (stereo unspecified)	.	.	.	.	-2
Cc1ccc(Nc2cc(C)c3c(O)cccc3n2)cc1C	2	5	-16	1	67*
COc1ccccc1-c1c(C)oc2c(CN3CCCCC3C)c(O)ccc2c1=O (stereo unspecified)	-15	2	-1	0	0
O=C1CCCC2=C1CC(C(=O)OCc1ccccc1)C(=O)N2Cc1ccccc1 (stereo unspecified)	10	-2	2	-1	-1
Cc1ccc(S(=O)(=O)CCC(=O)NCc2ccccc2F)cc1	-8	-1	0	-17	-4
Cc1ccc(S(=O)(=O)NC(=O)C2(C)CCN2C(=O)CC2CCCC2)nc1 (stereo unspecified)	.	-4	1	-6	-2
Cc1cc(N2CCN(C(c3ccnc4ccccc34)c3nnnn3-c3c(C)cccc3C)CC2)c2ccccc2n1 (stereo unspecified)	.	.	.	.	89*
CCc1ccc(/C=C2/SC(=S)N(CCC(=O)Nc3cccc(C(=O)O)c3)C2=O)cc1	0	8	3	27	7
CC(C)[C@H](NC(=O)OCc1ccccc1)C(=O)OCC(=O)NCc1ccco1	59*	-1	19	0	-1
CCOC(=O)c1sc2nc(-c3ccco3)c3c(c2c1N)CC(C)(C)OC3	-8	3	4	24	1
CCOC(=O)C1Nc2ccc(C(=O)O)cc2C2C=CCC12 (stereo unspecified)	36	42*	60*	-40	2
O=C(COc1ccccc1Cl)Nc1cc(NC(=O)COc2ccccc2Cl)cc(C(=O)O)c1	73*	30	4	9	31
CC1(C)Cc2c(C#N)c(SCCC#N)nc(N3CCOCC3)c2CO1	-9	0	1	-1	-2
Oc1cc2c(cc1O)C1c3ccc(O)c(O)c3OCC1(O)C2 (stereo unspecified)	61*	4	10	-18	3
COc1c(N2CCN(C(=S)NCc3ccccc3)C(C)C2)c(F)cc2c(=O)c(C(=O)O)cn(C3CC3)c12 (stereo unspecified)	-12	-10	10	18	53*
CNc1nc2c(-c3ccc(Cl)cc3)nnn2c2ccccc12	-7	4	21	29	76*
O=C(NN=Cc1ccccc1Cl)c1ccccc1	.	0	7	-3	-1
N#Cc1c(N)n(C2CCCCC2)c2nc3ccccc3nc12	3	-1	-15	9	2

Bioassay records (PubChem BioAssay)
